Results from different studies.
Lines come from different studies, so protocols differ.
Effect on: enzyme activity
Action: inhibitor
LCK: Tyrosine-protein kinase Lck (LCK, Homo sapiens, UniProt P06239)

`Oc1cccc(-c2nc(N3CCOCC3)c3oc4ncccc4c3n2)c1` has a remaining activity of 98% (LCK; 0.5 µM).
`CCN(CC)c1ccc(C2=NNC(=O)CC2C)cc1[N+](=O)[O-]` (stereo not drawn) has a remaining activity of 118% (LCK; 10 µM).
With `CC(C)(C)C(=O)c1sc(NC2CCCCC2)nc1N` the remaining activity was 85% (LCK; 10 µM).
For `Cc1ccc(NC(=O)c2ccc(C)c(C(F)(F)F)c2)cc1C#Cc1nn(C2CCC(O)CC2)c2ncnc(N)c12` (stereo not drawn), the remaining activity was 0% (LCK; 10 µM).
`CC(C)N(CCC(=O)c1ccc2ccccc2c1)Cc1ccccc1` gave a remaining activity of 98.9% (LCK; 0.5 µM).
The remaining activity of `Cc1ccc(NC(=O)c2ccc(CN3CCN(C)CC3)cc2)cc1Nc1nccc(-c2cncc(-c3oncc3C)c2)n1` is reported as ≤ 50% (LCK; 0.5 µM).
`FC(F)c1nc2ccccc2n1-c1nc(N2CCOCC2)nc(N2CCOCC2)n1` gave a remaining activity of 89% (LCK; 10 µM).
For `O=C1NC(=O)c2cc(Nc3ccc(F)cc3)c(Nc3ccc(F)cc3)cc21`, the remaining activity was 98.4% (LCK; 0.5 µM).
With `Cc1sc(C(=O)NC2COC2)cc1-n1cc(NC(=O)Nc2c(F)cccc2Cl)cn1` the remaining activity was 46.5% (LCK; 10 µM).
For `Cc1ccc(C(=O)Nc2ccc(CN3CCN(C)CC3)c(C(F)(F)F)c2)cc1C#Cc1cnc2cccnn12`, the remaining activity was 0.8% (LCK; 23.5 nM).
The remaining activity of `O=C(Nc1cnn(-c2csc(C(=O)NC3COC3)c2)c1)Nc1ccccc1Cl` is reported as 99.1% (LCK; 5 µM).
`C[S+]([O-])c1ccc(-c2nc(-c3ccncc3)c(-c3ccc(F)cc3)[nH]2)cc1` (stereo not drawn) gave a remaining activity of 95% (LCK; 0.5 µM).
With `CC(C)(O)[C@H]1CC[C@H](Nc2ccc3ncc(-c4cccc(C(F)(F)F)c4)n3n2)CC1` the remaining activity was 11.1% (LCK; 1 µM).
For `COc1cc(Cl)c(C(=O)N[C@@H](CN[C@H]2CC[C@@H](N)CC2)Cc2ccc(C#N)cc2)cc1-c1ccc(CN[C@H](C)c2ccc(C)cc2)o1`, the remaining activity was 85% (Tyrosine-protein kinase Lck, phosphorylated (LCK, Homo sapiens, UniProt P06239); 1 µM).
For `Cc1[nH]c(/C=C2\C(=O)Nc3ccc(F)cc32)c(C)c1C(=O)N[C@H]1CCN(C(=O)N(C)C)C1`, the remaining activity was 42% (LCK; 1 µM).
For `Cc1cnc(NC2CCOCC2)nc1-n1cnc(C(=O)NC(CN)c2cc(F)cc(Cl)c2)c1` (stereo not drawn), the remaining activity was 100% (LCK; radiometric; 1 µM).
The remaining activity of `CC(C)(C)c1nc2c(s1)c1nc(N)ncc1c1ccc(NS(=O)(=O)c3c(F)cccc3F)c(F)c12` is reported as 80% (LCK; radiometric; 1 µM).
For `O=c1cc(-c2cccc3c2Sc2ccccc2S3)oc(N2CCOCC2)c1`, the remaining activity was 98.1% (LCK; 0.5 µM).
The remaining activity of `CCCOc1ccc(OC)c(F)c1C(=O)c1ccc(C(=O)N[C@@H]2CNC[C@H]2NC(=O)c2ccc3[nH]ncc3c2)cc1` is reported as 21% (LCK; 10 µM).
For `O=c1c2ccccc2[nH]c(=S)n1CCN1CCC(=C(c2ccc(F)cc2)c2ccc(F)cc2)CC1`, the remaining activity was 99.5% (LCK; 0.5 µM).
For `COc1cc(Nc2cnc(C#N)c(O[C@H](C)CN(C)C)n2)ncc1-c1cnn(C)c1`, the remaining activity was 60% (LCK; radiometric; 1 µM).
